Each block holds one molecule with its values, some of them ahead of it.
Key:
[1] = Antiproliferative activity against human A375P cells expressing BRAF V600E mutant after 72 hrs by CellTiter-Glo assay; assay type: functional, cell-based
[2] = Antiproliferative activity against human PC-9ER cells after 72 hrs by CellTiter-Glo assay; assay type: functional, cell-based
A549 = assay: Antiproliferative activity against human A549 cells after 72 hrs by CellTiter-Glo assay; assay type: functional, cell-based; details: A549, 72 h
NCI-H358 = assay: Antiproliferative activity against human NCI-H358 cells after 72 hrs by CellTiter-Glo assay; assay type: functional, cell-based; details: NCI-H358, 72 h
[3] = target: Serine/threonine-protein kinase B-raf (Homo sapiens, UniProt P15056); assay: Inhibition of wild-type B-Raf (unknown origin) using MEK1 K97M as substrate preincubated for 90 mins followed by substrate addition measured after 1 hr by fluorescence polarization assay
Serine/threonine-protein kinase B-raf (Homo sapiens, UniProt P15056), sequence (P15056 whole entry): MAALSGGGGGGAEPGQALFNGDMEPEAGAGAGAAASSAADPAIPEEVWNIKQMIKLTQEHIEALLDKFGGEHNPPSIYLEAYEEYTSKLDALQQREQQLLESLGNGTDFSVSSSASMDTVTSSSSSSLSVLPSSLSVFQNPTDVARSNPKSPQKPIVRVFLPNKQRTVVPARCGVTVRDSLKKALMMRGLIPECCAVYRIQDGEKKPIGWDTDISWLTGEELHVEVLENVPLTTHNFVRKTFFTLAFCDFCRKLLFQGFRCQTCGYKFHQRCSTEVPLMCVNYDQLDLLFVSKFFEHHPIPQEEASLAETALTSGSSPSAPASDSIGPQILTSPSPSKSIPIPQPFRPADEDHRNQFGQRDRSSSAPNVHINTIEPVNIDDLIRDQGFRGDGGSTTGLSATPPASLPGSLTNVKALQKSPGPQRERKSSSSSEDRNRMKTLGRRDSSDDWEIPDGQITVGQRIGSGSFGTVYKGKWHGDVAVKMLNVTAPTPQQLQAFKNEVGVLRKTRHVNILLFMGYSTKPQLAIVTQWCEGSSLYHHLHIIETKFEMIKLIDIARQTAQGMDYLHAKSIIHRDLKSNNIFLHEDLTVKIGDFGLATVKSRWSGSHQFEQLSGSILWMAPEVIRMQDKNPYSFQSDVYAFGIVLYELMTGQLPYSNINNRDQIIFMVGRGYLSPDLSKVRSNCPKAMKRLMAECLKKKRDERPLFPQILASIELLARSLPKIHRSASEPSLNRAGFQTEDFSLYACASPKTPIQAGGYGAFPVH
Outline: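 After ATP-containing solution was added, the reaction ran 1 h at room temperature. It was stopped with ADP detection mix (EDTA, ADP² antibody, 3 nM ADP Alexa633 tracer).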

[4] = target: Serine/threonine-protein kinase B-raf (Homo sapiens, UniProt P15056, V600E); assay: Inhibition of B-Raf V600E mutant (unknown origin) using MEK1 K97M as substrate preincubated for 90 mins followed by substrate addition measured after 1 hr by fluorescence polarization assay
Serine/threonine-protein kinase B-raf (Homo sapiens, UniProt P15056, V600E), sequence (P15056 2-766 V600E limits assumed): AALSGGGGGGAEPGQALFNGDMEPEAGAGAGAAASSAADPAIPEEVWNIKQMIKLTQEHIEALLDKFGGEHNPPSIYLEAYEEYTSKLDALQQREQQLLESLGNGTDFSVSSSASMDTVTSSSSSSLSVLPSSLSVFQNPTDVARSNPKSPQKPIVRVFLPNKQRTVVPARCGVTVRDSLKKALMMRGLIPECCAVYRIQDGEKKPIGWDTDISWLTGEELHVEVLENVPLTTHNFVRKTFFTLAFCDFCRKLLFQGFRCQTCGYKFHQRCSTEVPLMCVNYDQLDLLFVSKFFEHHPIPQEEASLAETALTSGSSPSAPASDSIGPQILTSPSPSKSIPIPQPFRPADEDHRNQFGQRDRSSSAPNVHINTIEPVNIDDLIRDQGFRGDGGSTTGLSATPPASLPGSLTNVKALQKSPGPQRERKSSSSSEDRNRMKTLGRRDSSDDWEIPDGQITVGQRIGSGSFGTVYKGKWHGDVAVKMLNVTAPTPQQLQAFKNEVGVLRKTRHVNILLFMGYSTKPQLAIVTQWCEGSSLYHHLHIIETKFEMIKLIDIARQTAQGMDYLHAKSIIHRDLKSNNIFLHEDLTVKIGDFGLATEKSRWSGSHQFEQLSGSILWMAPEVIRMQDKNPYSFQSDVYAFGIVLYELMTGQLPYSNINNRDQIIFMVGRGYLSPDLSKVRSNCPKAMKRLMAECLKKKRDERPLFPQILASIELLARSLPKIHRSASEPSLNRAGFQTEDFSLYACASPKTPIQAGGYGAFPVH
Outline: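 Reactions used 30 nM B-Raf(V600E) enzyme with MEK1 K97M substrate. Kinase reaction ran 1 h at room temperature after ATP-containing solution was added. It was stopped with ADP detection mix (20 mM HEPES pH 7.5, 40 mM EDTA, 10 mM MgCl₂, 0.02% Brij 35, ADP² antibody, 3 nM ADP Alexa633 tracer).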

[5] = Antiproliferative activity against human HCT116 cells after 72 hrs by CellTiter-Glo assay; assay type: functional, cell-based; details: HCT-116, 72 h
[6] = Antiproliferative activity against human PC9 cells after 72 hrs by CellTiter-Glo assay; assay type: functional, cell-based; details: PC-9, 72 h
[7] = Antiproliferative activity against human HKE3 cells after 72 hrs by CellTiter-Glo assay; assay type: functional, cell-based; details: HKE3, 72 h

IC50 (A549): 10.4 µM | IC50 (NCI-H358): 7.55 µM | IC50 [3]: > 12.5 µM | IC50 [4]: > 12.5 µM
SMILES: O=C(Nc1cccc(-c2cnc3c(NC(=O)c4cc(C(F)(F)F)cc(C(F)(F)F)c4)nccn23)c1)Nc1ccc(Cl)c(C(F)(F)F)c1
IC50 [1]: 0.01 µM | IC50 [2]: 14.6 µM | IC50 [5]: 5.31 µM | IC50 [6]: 11.6 µM | IC50 [7]: 6.35 µM

IC50 (A549): 3.23 µM | IC50 (NCI-H358): 4.21 µM | IC50 [3]: > 12.5 µM | IC50 [4]: > 12.5 µM
SMILES: O=C(Nc1cccc(-c2cnc3c(NC(=O)c4cc(Cl)cc(Cl)c4)nccn23)c1)c1ccc(Cl)c(C(F)(F)F)c1
IC50 [1]: 0.04 µM | IC50 [2]: 3.63 µM | IC50 [5]: 1.81 µM | IC50 [6]: 3.61 µM | IC50 [7]: 0.83 µM

IC50 (A549): 2.61 µM | IC50 (NCI-H358): 4.17 µM | IC50 [3]: > 12.5 µM | IC50 [4]: > 12.5 µM
SMILES: O=C(Nc1cccc(-c2cnc3c(NC(=O)c4cc(Cl)cc(Cl)c4)nccn23)c1)Nc1ccc(F)cc1F
IC50 [1]: 0.06 µM | IC50 [2]: 2.56 µM | IC50 [5]: 0.88 µM | IC50 [6]: 2.77 µM | IC50 [7]: 0.62 µM

IC50 (A549): 8.44 µM | IC50 (NCI-H358): 8.58 µM | IC50 [3]: > 12.5 µM | IC50 [4]: > 12.5 µM
SMILES: O=C(Nc1cccc(-c2cnc3c(NC(=O)c4cc(Cl)cc(Cl)c4)nccn23)c1)Nc1ccc(Cl)c(C(F)(F)F)c1
IC50 [1]: 0.03 µM | IC50 [2]: 8.01 µM | IC50 [5]: 9.51 µM | IC50 [6]: 11.6 µM | IC50 [7]: 10 µM

IC50 [3]: > 12.5 µM | IC50 [4]: 5.01 µM
SMILES: O=C(Nc1cccc(-c2cnc3c(NC(=O)c4ccc(F)c(C(F)(F)F)c4)nccn23)c1)Nc1ccc(Cl)c(C(F)(F)F)c1
IC50 [1]: 0.06 µM

SMILES: Nc1nccn2c(-c3cccc(NC(=O)Nc4ccc(Br)cc4)c3)cnc12
IC50 [1]: 4.64 µM

SMILES: O=C(Nc1cccc(-c2cnc3c(NC(=O)c4ccc(F)c(C(F)(F)F)c4)nccn23)c1)c1ccc(F)c(Cl)c1
IC50 [1]: 1.14 µM

SMILES: O=C(Nc1cccc(-c2cnc3c(NC(=O)c4ccccc4)cccn23)c1)Nc1cccc(C(F)(F)F)c1
IC50 [1]: 4.29 µM

SMILES: Nc1nccn2c(-c3cccc(NC(=O)c4ccc(F)c(C(F)(F)F)c4)c3)cnc12
IC50 [1]: 2.13 µM

SMILES: Nc1nccn2c(-c3cccc(NC(=O)c4ccc(F)c(Cl)c4)c3)cnc12
IC50 [1]: 0.34 µM

SMILES: O=C(Nc1cccc(-c2cnc3c(NC(=O)c4ccc(OC(F)(F)F)cc4)nccn23)c1)c1ccc(F)c(Cl)c1
IC50 [1]: 0.44 µM

SMILES: Nc1nccn2c(-c3cccc(NC(=O)c4ccc(Br)cc4)c3)cnc12
IC50 [1]: 0.75 µM

SMILES: Nc1nccn2c(-c3cccc(NC(=O)c4ccc(Cl)c(Cl)c4)c3)cnc12
IC50 [1]: 1.21 µM

SMILES: O=C(Nc1cccc(-c2cnc3c(NC(=O)c4ccc(F)c(Cl)c4)nccn23)c1)c1ccc(F)c(Cl)c1
IC50 [1]: 0.89 µM

SMILES: O=C(Nc1cccc(-c2cnc3c(NC(=O)c4ccc(OC(F)(F)F)cc4)nccn23)c1)Nc1ccc(F)cc1F
IC50 [1]: 3.79 µM

SMILES: O=C(Nc1cccc(-c2cnc3c(NC(=O)c4ccc(F)c(C(F)(F)F)c4)nccn23)c1)c1ccc(Cl)c(C(F)(F)F)c1
IC50 [1]: 0.46 µM

SMILES: Nc1nccn2c(-c3cccc(NC(=O)Nc4cc(C(F)(F)F)cc(C(F)(F)F)c4)c3)cnc12
IC50 [1]: 9.06 µM

SMILES: O=C(Nc1cccc(-c2cnc3c(NC(=O)c4ccccc4)cccn23)c1)c1cccc(C(F)(F)F)c1
IC50 [1]: > 30 µM

SMILES: COc1cc(C(=O)Nc2cccc(-c3cnc4c(N)nccn34)c2)cc(OC)c1OC
IC50 [1]: 1.54 µM

SMILES: Nc1nccn2c(-c3cccc(NC(=O)Nc4ccc(F)c(Cl)c4)c3)cnc12
IC50 [1]: 4.34 µM

SMILES: Nc1nccn2c(-c3cccc(NC(=O)c4cc(Cl)cc(Cl)c4)c3)cnc12
IC50 [1]: 2.94 µM

SMILES: Cc1ccc(C)c(C(=O)Nc2cccc(-c3cnc4c(N)nccn34)c2)c1
IC50 [1]: 2.73 µM

SMILES: COc1ccc(NC(=O)Nc2cccc(-c3cnc4c(N)nccn34)c2)cc1
IC50 [1]: 3 µM

SMILES: Cc1ccc(C(=O)Nc2nccn3c(-c4cccc(NC(=O)c5ccc(Cl)c(C(F)(F)F)c5)c4)cnc23)cc1Cl
IC50 [1]: 2.79 µM

SMILES: O=C(Nc1cccc(-c2cnc3c(NC(=O)c4cccc(C(F)(F)F)c4)nccn23)c1)c1ccc(Cl)c(C(F)(F)F)c1
IC50 [1]: 12.7 µM

SMILES: O=C(Nc1cccc(-c2cnc3c(NC(=O)c4ccccc4)cccn23)c1)Nc1cccc(Cl)c1Cl
IC50 [1]: 15.9 µM

SMILES: O=C(Nc1cccc(-c2cnc3c(NC(=O)c4cccc(Cl)c4Cl)nccn23)c1)Nc1ccc(F)cc1F
IC50 [1]: 0.17 µM

SMILES: O=C(Nc1cccc(-c2cnc3c(NC(=O)c4cccc(OC(F)(F)F)c4)nccn23)c1)c1ccc(Cl)c(C(F)(F)F)c1
IC50 [1]: 1.03 µM

SMILES: Nc1nccn2c(-c3cccc(NC(=O)Nc4cccc(C(F)(F)F)c4)c3)cnc12
IC50 [1]: 5.23 µM

SMILES: O=C(Nc1cccc(-c2cnc3c(NC(=O)c4ccccc4)cccn23)c1)c1ccc(Br)cc1
IC50 [1]: 6.35 µM

SMILES: Cc1ccc(C(=O)Nc2nccn3c(-c4cccc(NC(=O)Nc5ccc(F)cc5F)c4)cnc23)cc1Cl
IC50 [1]: 1.98 µM

SMILES: O=C(Nc1cccc(-c2cnc3c(NC(=O)c4ccc(Br)cc4)nccn23)c1)c1ccc(F)c(Cl)c1
IC50 [1]: 0.49 µM
